The results in this text go back to ChEMBL document CHEMBL4354848, “Molecular Design and Synthesis of Ivermectin Hybrids Targeting Hepatic and Erythrocytic Stages of Plasmodium Parasites” (J Med Chem, 2020).

The source made the active and inactive calls. No cut-off for these calls is given here.

For one data set, the system named is Huh-7. Briefly: Cytotoxicity against human HuH7 cells infected with luciferase expressing Plasmodium berghei sporozoites assessed as reduction in cell viability preincubated for 1 hr followed by parasite infection and measured after 48 hrs by alamar blue assay. The class given is cell-based. As to conditions: huh-7, 46 h, in the assay text read “46 hrs” for “48 hrs”. The procedure, abridged:
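Huh7 cells were pre-treated for 1 h with serial dilutions from 10 mM DMSO stocks, then infected with luciferase-expressing P. berghei sporozoites and spun at 1800 xg for 5 min. Cultures were kept at 37 °C, 5% CO2. Viability was read by Alamar Blue added at 46 h post infection, following the manufacturer's instructions.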

For data set [1], the system named is Plasmodium berghei. The data set is described as follows: Antiplasmodial activity against luciferase expressing Plasmodium berghei sporozoites infected in human HuH7 cells assessed as reduction in parasite load at 1 to 10 uM preincubated for 1 hr followed by parasite infection and measured after 46 hrs by bioluminescence assay. It is filed as functional, organism-based. The procedure, abridged:
(§1)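 Huh7 hepatoma cells seeded at 1x10^4/well, left overnight at 37 °C, 5% CO2. Serial dilutions from 10 mM DMSO stocks in medium with gentamicin and amphotericin B added 1 h before 1x10^4 firefly luciferase-expressing P. berghei sporozoites from An. stephensi salivary glands. Spin 1800 xg for 5 min, then culture. Parasite load read by bioluminescence. DMSO and atovaquone as controls. IC50 from nonlinear regression of normalized curves.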

Another data set concerns Anopheles stephensi. Briefly: Insecticidal activity against compound treated Balb/c mouse blood fed Anopheles stephensi assessed as effect on mosquito survival at 1 mg/kg, po administered via gavage 24 hrs prior to blood feed for 20 mins under dark condition and measured daily up to 14 days post blood feed. It is filed as functional, organism-based. The gist of the method: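 Balb/c mice (6-8 weeks) received a single oral dose of 1 mg/kg as a suspension in sunflower oil. Controls got DMSO in sunflower oil. At 24 h, ~30 mosquitoes per mouse fed for ~20 min in the dark. Blood ingestion was confirmed visually, and survival was scored daily up to 14 days.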

Data set [2] has as its system Plasmodium berghei. Briefly: Antiplasmodial activity against luciferase expressing Plasmodium berghei sporozoites infected in human HuH7 cells assessed as reduction in parasite load preincubated for 1 hr followed by parasite infection and measured after 46 hrs by bioluminescence assay. It is filed as functional, organism-based. The gist of the method: as §1
Data set [3] has as its system Plasmodium falciparum. The data set is described as follows: Antiplasmodial activity against chloroquine-sensitive ring-stage synchronized cultures of Plasmodium falciparum NF54 incubated for 48 hrs by SYBR green I dye based flow cytometry. It is filed as functional, organism-based. The gist of the method: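 Ring-stage synchronized PfNF54 cultures (2.5% hematocrit, ~1% parasitemia) exposed to compounds or DMSO vehicle for 48 h at 37 °C under 5% CO2/5% O2. Stocks in DMSO diluted in RPMI 1640-based medium with Albumax, HEPES, hypoxanthine. ~800 000 cells stained with SYBR green I for 20 min in the dark; ~100,000 events counted by flow cytometry. Triplicates, at least three experiments.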
(Flow cytometry measures light scatter and fluorescence of single cells or particles in a stream.)

The subject of data set [4] is Plasmodium falciparum. The data set is described as follows: Potency index, ratio of ivermectin IC50 to test compound IC50 for antiplasmodial activity against chloroquine-sensitive ring-stage synchronized cultures of Plasmodium falciparum NF54. The class given is functional.
For data set [5], the system named is Plasmodium berghei. The data set is described as follows: Potency index, ratio of ivermectin IC50 to test compound IC50 for antiplasmodial activity against luciferase expressing Plasmodium berghei sporozoites infected in human HuH7 cells. It is filed as functional.
Where [6] appears, read: Plasmodium falciparum, NF54, 48 h, read-out: IC50.

Consider `CC[C@H](C)[C@H]1O[C@]2(CC[C@@H]1C)C[C@@H]1C[C@@H](C/C=C(\C)[C@@H](OC(=O)Cn3cc(COc4nc(C)c(C(=O)OC(C)C)c(-c5cccc([N+](=O)[O-])c5)n4)nn3)[C@@H](C)/C=C/C=C3\CO[C@@H]4[C@H](O[Si](C)(C)C(C)(C)C)C(C)=C[C@@H](C(=O)O1)[C@]34O)O2`, for which the Activity entry with Huh-7 is “Non-Toxic”. In addition, the outcome in the data set on Plasmodium berghei [1] was inactive.
For the molecule IVERMECTIN [listing 1 of 2 here], in the data set on Anopheles stephensi, the outcome was Active.
One may read the IC50 as the concentration needed to halve the response being measured. As to `CCOC(=O)c1c(C)nc(OCc2cn(CC(=O)O[C@@H]3/C(C)=C/C[C@@H]4C[C@@H](C[C@]5(CC[C@H](C)[C@@H]([C@@H](C)CC)O5)O4)OC(=O)[C@@H]4C=C(C)[C@@H](O)[C@H]5OC/C(=C\C=C\[C@@H]3C)[C@]54O)nn2)nc1-c1cc(OC)c(OC)cc1[N+](=O)[O-]`, the IC50 stood at 503 nM in the data set with Plasmodium berghei [2] (Plasmodium berghei, Huh-7) and 50.2 nM in the data set on Plasmodium falciparum [3] (setting [6]). The Activity entry in the data set on Huh-7 was “Non-Toxic”. For the same molecule, in the data set with Anopheles stephensi, the outcome was inactive. Further, the figures for the “Ratio IC50” value in the data set with Plasmodium falciparum [4] and with Plasmodium berghei [5] were 5 and 3, respectively. Besides, the outcome in the data set with Plasmodium berghei [1] was Active.
As for `CCOC(=O)c1c(C)nc(OCc2cn(CC(=O)O[C@@H]3/C(C)=C/C[C@@H]4C[C@@H](C[C@]5(CC[C@H](C)[C@@H]([C@@H](C)CC)O5)O4)OC(=O)[C@@H]4C=C(C)[C@@H](O)[C@H]5OC/C(=C\C=C\[C@@H]3C)[C@]54O)nn2)nc1-c1ccccc1`, the concentration for half-maximal inhibition (IC50) in the data set with Plasmodium berghei [2] (Plasmodium berghei, Huh-7) was found to be 990 nM; in the data set on Plasmodium falciparum [3] (setting [6]), 110 nM. In addition, the Activity result with Huh-7 was “Non-Toxic”. Further, the “Ratio IC50” value in the data set on Plasmodium falciparum [4] is given as 11. In addition, in the data set with Plasmodium berghei [1], the outcome was Active.
On to `CC[C@H](C)[C@H]1O[C@]2(CC[C@@H]1C)C[C@@H]1C[C@@H](C/C=C(\C)[C@@H](O)[C@@H](C)/C=C/C=C3\CO[C@@H]4[C@H](O)C(C)=C[C@@H](C(=O)O1)[C@]34O)O2` [IVM AGLYCONE], for which the IC50 in the data set with Plasmodium berghei [2] (Plasmodium berghei, Huh-7) is 4560 nM; with Plasmodium falciparum [3] it was “Not Active”. Further, the Activity entry in the data set on Huh-7 was “Non-Toxic”. Also, the outcome with Anopheles stephensi was inactive. Moreover, the outcome in the data set on Plasmodium berghei [1] was Active.
With `O=C1C(O)=C([C@H]2CC[C@H](c3ccc(Cl)cc3)CC2)C(=O)c2ccccc21` [ATOVAQUONE], the IC50 with Plasmodium berghei [2] (Plasmodium berghei, Huh-7) is 0.7 nM.
In the case of IVERMECTIN [listing 2 of 2 here], the IC50 in the data set on Plasmodium berghei [2] was 1640 nM; with Plasmodium falciparum [3] (read-out: IC50), 520 nM.
With `CC[C@H](C)[C@H]1O[C@]2(CC[C@@H]1C)C[C@@H]1C[C@@H](C/C=C(\C)[C@@H](OC(=O)Cn3cc(COc4nc(C)c(C(=O)OC(C)C)c(-c5cccc([N+](=O)[O-])c5)n4)nn3)[C@@H](C)/C=C/C=C3\CO[C@@H]4[C@H](O)C(C)=C[C@@H](C(=O)O1)[C@]34O)O2`, the IC50 in the data set with Plasmodium berghei [2] (Plasmodium berghei, Huh-7) was 911 nM; with Plasmodium falciparum [3] (setting [6]) it was 161 nM. The Activity entry in the data set on Huh-7 is reported as “Non-Toxic”. Further, in the data set with Plasmodium falciparum [4], the “Ratio IC50” value stood at 3. Further, the outcome with Plasmodium berghei [1] was Active.
